{
  "source": "paper PMC2803432",
  "about": "(Current Chemical Genomics, 2008)",
  "key": {"14-3-3 proteins": {"system": "14-3-3 proteins", "settings": "cited from earlier work"}, "14-3-3γ [1]": {"biological_target": "T1, 14-3-3γ (Homo sapiens, UniProt P61981)", "T1 sequence (P61981 1-247)": "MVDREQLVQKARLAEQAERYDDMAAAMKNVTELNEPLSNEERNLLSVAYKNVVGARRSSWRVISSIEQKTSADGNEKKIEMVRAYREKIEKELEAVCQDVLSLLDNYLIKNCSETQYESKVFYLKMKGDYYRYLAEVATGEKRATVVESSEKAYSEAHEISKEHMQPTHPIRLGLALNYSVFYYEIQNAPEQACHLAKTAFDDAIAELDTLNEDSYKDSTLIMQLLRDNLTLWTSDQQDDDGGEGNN", "assay": "AlphaScreen direct binding of biotin-pS259-Raf-1 to GST-14-3-3γ", "settings": "increasing GST-14-3-3γ and biotin-pS259-Raf-1 with both beads", "method_in_brief": "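Biotinylated pS259-Raf-1 peptide (LSQRSTpSTPNVHM) was titrated with purified GST-14-3-3γ; Z' runs used 100 nM peptide. Anti-GST acceptor beads were added and incubated 30 min, then streptavidin donor beads for 1.5 h. Luminescence was read under dim light. Background wells held one binding component.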"}, "14-3-3γ [2]": {"biological_target": "T1, 14-3-3γ", "assay": "AlphaScreen direct binding of GST-R18 to biotin-14-3-3γ", "settings": "GST-R18 5 nM to 500 nM; biotin-14-3-3γ 5 nM or 10 nM", "method_in_brief": "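His-14-3-3γ expressed in E. coli BL21(DE3), Ni2+-column purified, desalted, then biotinylated with sulfo-NHS-LC-biotin. GST-R18 expressed in E. coli. Anti-GST acceptor beads added, then streptavidin donor beads 30 min later. Read after 1.5 h at room temperature under dim light. Background wells held one component. Triplicate, mean ± SD.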"}, "GST-14-3-3γ [3]": {"biological_target": "GST-14-3-3γ (UniProt P61981)", "assay": "AlphaScreen or HTRF"}, "biotinylated His-14-3-3γ [4]": {"biological_target": "biotinylated His-14-3-3γ (UniProt P61981)", "assay": "AlphaScreen or HTRF"}, "GST-14-3-3γ [5]": {"biological_target": "T2, GST-14-3-3γ (UniProt P61981 1-247)", "T2 sequence (looked up)": "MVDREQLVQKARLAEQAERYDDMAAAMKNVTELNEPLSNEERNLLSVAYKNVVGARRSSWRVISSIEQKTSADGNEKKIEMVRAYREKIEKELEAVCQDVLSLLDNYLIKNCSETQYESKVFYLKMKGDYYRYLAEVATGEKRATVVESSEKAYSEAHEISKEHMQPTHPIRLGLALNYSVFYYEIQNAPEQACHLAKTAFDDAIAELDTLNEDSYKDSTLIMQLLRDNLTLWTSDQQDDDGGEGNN", "assay": "AlphaScreen or HTRF"}, "biotinylated His-14-3-3γ [6]": {"biological_target": "T3, biotinylated His-14-3-3γ (UniProt P61981 1-247, biotin (EZ-Link sulfo-NHS-LC-biotin; sites not stated))", "T3 sequence (looked up)": "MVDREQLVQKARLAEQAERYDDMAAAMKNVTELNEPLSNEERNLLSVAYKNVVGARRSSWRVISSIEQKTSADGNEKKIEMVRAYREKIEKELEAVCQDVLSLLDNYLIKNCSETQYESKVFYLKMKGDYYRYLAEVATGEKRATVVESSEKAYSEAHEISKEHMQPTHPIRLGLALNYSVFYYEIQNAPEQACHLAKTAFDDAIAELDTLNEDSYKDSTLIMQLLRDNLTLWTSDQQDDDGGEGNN", "assay": "AlphaScreen or HTRF"}},
  "note": "Residues, ends and D or L forms follow the SMILES beside them. No end group written: not given here.",
  "data": [
    {"molecule": "CSCC[C@H](NC(=O)[C@H](CC(N)=O)NC(=O)[C@H](C)NC(=O)[C@H](CCC(=O)O)NC(=O)[C@H](CC(C)C)NC(=O)[C@H](CC(=O)O)NC(=O)[C@H](CC(C)C)NC(=O)[C@H](Cc1c[nH]c2ccccc12)NC(=O)[C@H](CO)NC(=O)[C@H](CC(C)C)NC(=O)[C@H](CC(=O)O)NC(=O)[C@H](CCCNC(=N)N)NC(=O)[C@@H]1CCCN1C(=O)[C@@H](NC(=O)[C@H](CS)NC(=O)[C@H](Cc1c[nH]cn1)NC(=O)[C@@H]1CCCN1)C(C)C)C(=O)N[C@@H](CS)C(=O)N[C@@H](CC(C)C)C(=O)N1CCC[C@H]1C(=O)O", "note": "[R18] (H-PHCVPRDLSWLDLEANMCLP-OH; N-terminus and C-terminus assumed)", "values": [
      {"measurement": "effect of GST fusion on efficacy of R18 for 14-3-3 binding", "setting": "14-3-3 proteins; GST fusion of R18, ref [10]", "result": "no detectable effect on the efficacy of R18 for 14-3-3 binding"},
      {"measurement": "competition with natural proteins for binding of 14-3-3 (in words)", "setting": "14-3-3 proteins; ref [17]", "result": "can effectively compete with other natural proteins for the binding of 14-3-3 proteins"},
      {"measurement": "affinity for 14-3-3 proteins (in words)", "setting": "14-3-3 proteins; unphosphorylated peptide from phage display, ref [10]", "result": "exhibits a high affinity for 14-3-3 proteins"}
    ]},
    {"molecule": "Biotin-LSQRSTpSTPNVHM [biotin-pS259-Raf-1]", "values": [
      {"measurement": "Alpha signal with increasing concentration (in words)", "setting": "14-3-3γ [1]", "result": "dose-dependent increase in Alpha signal"}
    ]},
    {"molecule": "GST-R18: GST-tagged R18 protein-peptide fusion, purified from bacterial cells (PHCVPRDLSWLDLEANMCLP; cysteine pairing not given here; also: GST tag fused, end not given here)", "values": [
      {"measurement": "Alpha signal with increasing concentration (in words)", "setting": "14-3-3γ [2]", "result": "induced the robust production of Alpha signal in a dose-dependent manner"}
    ]},
    {"molecule": "pS967-ASK1 peptide", "values": [
      {"measurement": "IC50", "setting": "GST-14-3-3γ [3]", "result": 535, "unit": "nM"},
      {"measurement": "IC50", "setting": "biotinylated His-14-3-3γ [4]", "result": 549, "unit": "nM"}
    ]},
    {"molecule": "PHCVPRDLSWLDLEANMCLP", "note": "[untagged R18 peptide]", "values": [
      {"measurement": "IC50", "setting": "GST-14-3-3γ [5]", "result": "35.7 ± 1.1", "unit": "nM"},
      {"measurement": "IC50", "setting": "biotinylated His-14-3-3γ [6]", "result": "28 ± 1.1", "unit": "nM"}
    ]}
  ]
}
